In ChEMBL document CHEMBL1133441, “Development of novel quinone phosphorodiamidate prodrugs targeted to DT-diaphorase” (2000):

How the values were obtained:
[1] = target: NAD(P)H dehydrogenase [quinone] 1 (Homo sapiens) (UniProt P15559); experiment: Ratio of Kcat and Km
In short: (§1)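 Purified human DT-diaphorase (4.8 × 10-4 mg) with 1 mM NADH, 55 µM cytochrome c, 0.01 mM dithiothreitol in 0.05 M Tris pH 7.6; quinone in DMSO starts reaction. Run in triplicate at 25 °C, following cytochrome c reduction at 550 nm, no-enzyme background controls. Initial linear rates; KM and Vmax from Hanes plot.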

[2] = target: NAD(P)H dehydrogenase [quinone] 1 (Homo sapiens) (UniProt P15559); experiment: Ratio of Vmax and Km; design: unit not given here; in short: as §1
[3] = target: NAD(P)H dehydrogenase [quinone] 1 (Homo sapiens) (UniProt P15559); experiment: Kinetic analysis using purified human DT-diaphorase.; in short: as §1
HT-29 = experiment: cytotoxic activity against human colon carcinoma HT-29 cell lines.; assay type: functional
In short: (§2)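 Clonogenic survival: exponentially growing cells suspended at 1.7-2 × 10^5 cells/mL in serum-free MEM/HEPES, exposed 2 h at 37 °C, 5% CO2 to five final drug concentrations (solvent ethanol or DMSO, at most 1%), washed, plated at 2-3 densities, grown 10 days. Crystal violet-stained colonies of ≥50 cells counted; LC99 from log surviving fraction vs concentration.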

BE = experiment: cytotoxic activity against human colon carcinoma BE cell lines.; assay type: functional; in short: as §2

Sequence of NAD(P)H dehydrogenase [quinone] 1 (Homo sapiens) (P15559 whole entry): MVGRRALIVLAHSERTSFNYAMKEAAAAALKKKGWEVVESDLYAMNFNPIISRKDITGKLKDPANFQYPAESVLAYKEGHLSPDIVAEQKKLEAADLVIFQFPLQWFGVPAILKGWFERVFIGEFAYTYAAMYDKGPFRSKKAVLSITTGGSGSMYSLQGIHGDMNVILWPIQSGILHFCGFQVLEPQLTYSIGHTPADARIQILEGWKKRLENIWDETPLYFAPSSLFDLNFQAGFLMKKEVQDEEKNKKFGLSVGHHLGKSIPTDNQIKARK

Compound | Ratio [1] | Ratio [2] | k cat [3] [s⁻¹] | LC99 (HT-29) [µM] | LC99 (BE) [µM]
CC1=CC(=O)c2ccccc2C1=O | 5.8 | 0.5 | 700 |  | 
NP(=O)(OCC1=CC(=O)c2ccccc2C1=O)N1CCOCC1 (stereo not drawn) | 0.16 | 0.83 | 15 | 89 | 72
CC1=C(COP(N)(=O)N(CCCl)CCCl)C(=O)c2ccccc2C1=O (stereo not drawn) | 8.6 | 0.76 | 78 | 2.1 | 1
NP(=O)(OCC1=CC(=O)c2ccccc2C1=O)N(CCCl)CCCl (stereo not drawn) | 2 | 1.8 | 51 | 11 | 13
Cn1c(COP(N)(=O)N(CCBr)CCBr)nc2c1C(=O)C=CC2=O (stereo not drawn) | 3.1 | 0.28 | 66 | 130 | 120
NP(=O)(OCC1=C(Br)C(=O)c2ccccc2C1=O)N(CCCl)CCCl (stereo not drawn) | 3 | 2.7 | 97 | 4.1 | 3.3
CC(=O)OCC1=CC(=O)c2ccccc2C1=O | 1.6 | 1.4 | 280 | 64 | 22
CN(CCBr)P(=O)(OCC1=CC(=O)c2ccccc2C1=O)N(C)CCBr | 1.3 | 1.1 | 115 | 4.5 | 1.2
Cn1c(COP(N)(=O)N(CCCl)CCCl)nc2c1C(=O)C=CC2=O (stereo not drawn) | 4.5 | 0.4 | 41 | 220 | 300
CC1=C(COP(N)(=O)N(CCBr)CCBr)C(=O)c2ccccc2C1=O (stereo not drawn) | 9.1 | 0.81 | 63 | 1.7 | 1.2
NP(=O)(OCC1=CC(=O)c2ccccc2C1=O)N(CCBr)CCBr (stereo not drawn) | 2.2 | 2 | 46 | 7.8 | 4.6
O=C1C=C(COP(=O)(NCCCl)NCCCl)C(=O)c2ccccc21 | 2.3 | 2.1 | 88 | 14 | 7.8
CN(CCCl)P(=O)(OCC1=CC(=O)c2ccccc2C1=O)N(C)CCCl | 1.4 | 1.2 | 190 | 4.5 | 2.8
CC1=C(COP(=O)(N(C)CCBr)N(C)CCBr)C(=O)c2ccccc2C1=O | 0.5 | 0.44 | 180 | 1.5 | 0.44
CSC1=C(COP(N)(=O)N(CCCl)CCCl)C(=O)c2ccccc2C1=O (stereo not drawn) | 1.2 | 1.1 | 72 | 4.2 | 5.9
